Test results as given in ChEMBL document CHEMBL2331283, “Anti-inflammatory sesquiterpene derivatives from the leaves of Tripterygium wilfordii” (J Nat Prod, 2013).

What was measured:
BGC-823 = experiment: Cytotoxicity against human BGC823 cells by MTT assay; format: functional, cell-based
Procedure, shortened: (§1)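 MTT cytotoxicity assay on five human carcinoma lines: A549 (lung), Bel-7402 (liver), BGC-823 (stomach), HCT-8 (colon) and A2780 (ovarian). The assay was run following a published procedure. The read-out is an IC50.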

A549 = experiment: Cytotoxicity against human A549 cells by MTT assay; format: functional, cell-based; procedure, shortened: as §1
A2780 = experiment: Cytotoxicity against human A2780 cells by MTT assay; format: functional, cell-based; procedure, shortened: as §1
HCT-8 = experiment: Cytotoxicity against human HCT8 cells by MTT assay; format: functional, cell-based; procedure, shortened: as §1
Bel-7402 = experiment: Cytotoxicity against human Bel7402 cells by MTT assay; format: functional, cell-based; procedure, shortened: as §1
RAW264.7 = experiment: Inhibition of LPS-induced nitric oxide production in mouse RAW264.7 cells at 5 uM; format: functional

Structure (SMILES) | IC50 (BGC-823) [nM] | IC50 (A549) [nM] | IC50 (A2780) [nM] | IC50 (HCT-8) [nM] | IC50 (Bel-7402) [nM] | inhibition at 5 µM (RAW264.7) [%]
CC(=O)OC[C@@]12[C@@H](OC(=O)c3ccoc3)CC[C@](C)(O)[C@]13OC(C)(C)[C@H]([C@@H](OC(=O)c1cccnc1)[C@H]2OC(=O)c1ccoc1)[C@H]3OC(C)=O (relative stereo) [TRIPTERSININ H] | > 1000 | > 1000 | > 1000 | > 1000 | > 1000 | –
CC(=O)OC[C@@]12[C@@H](OC(=O)/C=C/c3ccccc3)CC[C@](C)(O)[C@]13OC(C)(C)[C@H](C(=O)[C@H]2OC(=O)c1cccnc1)[C@H]3O (relative stereo) [TRIPTERSININ A] | > 1000 | > 1000 | > 1000 | > 1000 | > 1000 | 47.3
CC(=O)OC[C@@]12[C@@H](OC(=O)/C=C\c3ccccc3)CC[C@](C)(O)[C@]13OC(C)(C)[C@H](C(=O)[C@H]2OC(=O)c1cccnc1)[C@H]3O (relative stereo) [TRIPTERSININ B] | > 1000 | > 1000 | > 1000 | > 1000 | > 1000 | –
CC(=O)O[C@@H]1[C@@H]2[C@@H](O)[C@@]34O[C@@]2(C)COC(=O)c2cnccc2C(C)C(C)(O)C(=O)O[C@@H]([C@H](OC(C)=O)[C@H](OC(C)=O)[C@@]3(COC(=O)c2ccoc2)[C@@H]1OC(C)=O)[C@]4(C)O (some centres not stated) [HYPOGLAUNINE E] | > 1000 | > 1000 | > 1000 | > 1000 | > 1000 | –
C/C=C(\C)C(=O)O[C@H]1[C@H](OC(C)=O)[C@@H]2[C@@H](OC(=O)c3cccnc3)[C@@]3(OC2(C)C)[C@@]1(COC(C)=O)[C@@H](OC(C)=O)CC[C@]3(C)O (relative stereo) | > 1000 | > 1000 | > 1000 | > 1000 | > 1000 | –
CC(=O)OC[C@@]12[C@@H](OC(=O)c3ccoc3)CC[C@](C)(O)[C@]13OC(C)(C)[C@H]([C@@H](OC(C)=O)[C@H]2OC(=O)c1ccoc1)[C@H]3OC(C)=O (relative stereo) [TRIPTERSININ K] | > 1000 | > 1000 | > 1000 | > 1000 | > 1000 | 49.9
C[C@@H]1C[C@H]2[C@@H]3CCC4=CC(=O)C=C[C@]4(C)[C@@]3(F)[C@@H](O)C[C@]2(C)[C@@]1(O)C(=O)CO [DEXAMETHASONE] | – | – | – | – | – | 70.4
CC(=O)O[C@@H]1[C@@H]2[C@@H](OC(C)=O)[C@@]34O[C@@]2(C)COC(=O)c2cnccc2C(C)C(C)(O)C(=O)O[C@@H]([C@H](OC(C)=O)[C@H](OC(C)=O)[C@@]3(COC(=O)c2ccco2)[C@@H]1OC(C)=O)[C@]4(C)O (some centres not stated) [HYPOGLAUNINE A] | > 1000 | > 1000 | > 1000 | > 1000 | > 1000 | –
CC(=O)OC[C@]12[C@H](OC(C)=O)[C@H](OC(C)=O)[C@@H]3[C@@H](OC(C)=O)[C@@]14O[C@@]3(C)COC(=O)c1cccnc1C(C)C(C)C(=O)O[C@@H]([C@H](OC(C)=O)[C@@H]2OC(C)=O)[C@]4(C)O (some centres not stated) [EUONYMINE] | > 1000 | > 1000 | > 1000 | > 1000 | > 1000 | –
CC(=O)OC[C@]12[C@H](OC(C)=O)[C@H](OC(C)=O)[C@@H]3[C@@H](OC(C)=O)[C@@]14O[C@@]3(C)COC(=O)c1cccnc1CCC(C)(O)C(=O)O[C@@H]([C@H](OC(=O)c1ccco1)[C@@H]2OC(C)=O)[C@]4(C)O (some centres not stated) [WILFORTRINE] | > 1000 | > 1000 | > 1000 | > 1000 | > 1000 | –
CC(=O)OC[C@]12[C@H](OC(C)=O)[C@H](OC(C)=O)[C@@H]3[C@@H](OC(C)=O)[C@@]14O[C@@]3(C)COC(=O)c1cnccc1C(C)C(C)C(=O)O[C@@H]([C@H](O)[C@@H]2OC(C)=O)[C@]4(C)O (some centres not stated) [WILFORDININE A] | > 1000 | > 1000 | > 1000 | > 1000 | > 1000 | 59
CC(=O)OC[C@]12[C@H](OC(C)=O)[C@H](OC(C)=O)[C@@H]3[C@@H](OC(C)=O)[C@@]14O[C@@]3(C)COC(=O)c1cccnc1CCC(C)C(=O)O[C@@H]([C@H](OC(C)=O)[C@@H]2OC(C)=O)[C@]4(C)O (some centres not stated) [EUONINE] | > 1000 | > 1000 | > 1000 | > 1000 | > 1000 | 54.7
CC(=O)OC[C@]12[C@@H](OC(C)=O)[C@H](OC(C)=O)[C@@H]3[C@@H](OC(C)=O)[C@@]14O[C@@]3(C)COC(=O)c1cnccc1CCC(C)C(=O)O[C@@H]([C@H](OC(C)=O)[C@@H]2OC(C)=O)[C@]4(C)O (some centres not stated) [WILFORDININE E] | > 1000 | > 1000 | > 1000 | > 1000 | > 1000 | –
CC(=O)OC[C@]12[C@H](OC(C)=O)[C@H](OC(C)=O)[C@@H]3[C@@H](OC(C)=O)[C@@]14O[C@@]3(C)COC(=O)c1cnccc1C(C)C(C)C(=O)O[C@@H]([C@H](OC(C)=O)[C@@H]2OC(C)=O)[C@]4(C)O (some centres not stated) [PERITASSIN A] | > 1000 | > 1000 | > 1000 | > 1000 | > 1000 | 48.2
CC(=O)OC[C@@]12[C@@H](OC(=O)/C=C\c3ccccc3)CC[C@](C)(O)[C@]13OC(C)(C)[C@H]([C@@H](OC(C)=O)[C@H]2OC(=O)c1cccnc1)[C@H]3OC(C)=O (relative stereo) [TRIPTERSININ E] | > 1000 | > 1000 | > 1000 | > 1000 | > 1000 | –
CC(=O)OC[C@@]12[C@@H](OC(=O)/C=C\c3ccccc3)CC[C@](C)(O)[C@]13OC(C)(C)[C@H]([C@@H](OC(C)=O)[C@H]2OC(=O)c1cccnc1)[C@H]3O (relative stereo) [TRIPTERSININ D] | > 1000 | > 1000 | > 1000 | > 1000 | > 1000 | –
CC(=O)OC[C@@]12[C@@H](OC(C)=O)CC[C@](C)(O)[C@]13OC(C)(C)[C@H]([C@@H](OC(=O)c1cccnc1)[C@H]2OC(=O)c1ccoc1)[C@H]3OC(C)=O (relative stereo) [TRIPTERSININ G] | > 1000 | > 1000 | > 1000 | > 1000 | > 1000 | –
CC(=O)OC[C@@]12[C@@H](OC(=O)c3ccoc3)CC[C@](C)(O)[C@]13OC(C)(C)[C@H]([C@@H](OC(C)=O)[C@H]2OC(=O)c1ccoc1)[C@H]3O (relative stereo) [TRIPTERSININ I] | > 1000 | > 1000 | > 1000 | > 1000 | > 1000 | 45.5
CC(=O)OC[C@@]12[C@@H](OC(=O)/C=C/c3ccccc3)CC[C@](C)(O)[C@]13OC(C)(C)[C@H]([C@@H](OC(C)=O)[C@H]2OC(=O)c1cccnc1)[C@H]3O (relative stereo) [TRIPTERSININ C] | > 1000 | > 1000 | > 1000 | > 1000 | > 1000 | –
CC(=O)OC[C@@]12[C@@H](OC(C)=O)CC[C@](C)(O)[C@]13OC(C)(C)[C@H]([C@@H](OC(C)=O)[C@H]2OC(=O)c1ccoc1)[C@H]3OC(=O)c1cccnc1 (relative stereo) [TRIPTERSININ F] | > 1000 | > 1000 | > 1000 | > 1000 | > 1000 | –
CC(=O)OC[C@@]12[C@@H](OC(C)=O)CC[C@](C)(O)[C@]13OC(C)(C)[C@H]([C@@H](O)[C@H]2OC(=O)c1ccoc1)[C@H]3OC(=O)c1ccoc1 (relative stereo) [TRIPTERSININ J] | > 1000 | > 1000 | > 1000 | > 1000 | > 1000 | –
